≈ marks a conversion by molar mass, not a printed value. Calls of active or inactive are those of the source. The rule behind the calls is not given here.
System: Thyroid hormone receptor (Rattus norvegicus)
Assay: Binding affinity to thyroid hormone receptor, relative to 3,5,3' triiodothyronine receptor, in isolated nuclei of heart
Conditions: not given

| Structure (SMILES) | Relative IC50 |
| --- | --- |
| N[C@@H](Cc1cc(Cl)c(Oc2ccc(O)c(Cc3ccc(O)nc3)c2)c(Cl)c1)C(=O)O | 0.53 |
| N[C@@H](Cc1cc(I)c(Oc2ccc(O)c(Cc3ccc(O)c(Cl)c3)c2)c(I)c1)C(=O)O | 15 |
| N[C@@H](Cc1cc(I)c(Oc2ccc(O)c(Cc3ccncc3)c2)c(I)c1)C(=O)O | 15 |
| N[C@H](Cc1cc(I)c(Oc2ccc(O)c(Cc3ccc(O)nc3)c2)c(I)c1)C(=O)O | 1.9 |
| N[C@@H](Cc1cc(I)c(Oc2ccc(O)c(Cc3ccccn3)c2)c(I)c1)C(=O)O | 3.5 |

System: Rattus norvegicus
Assay: Potency for induction of GPDH (mitochondrial cytochrome C 3-phosphoglycerate oxidoreductase) was measured 48 hr after single im injection relative to T3 in heart; LM=low maximal response after 2 daily doses of 50 mg/kg
Format: functional, organism-based
Set-up: dose 50 mg/kg
Conditions: filed as partial agonist

| Structure (SMILES) | Relative ED50 |
| --- | --- |
| N[C@@H](Cc1cc(Cl)c(Oc2ccc(O)c(Cc3ccc(O)nc3)c2)c(Cl)c1)C(=O)O | Partial agonist |
| N[C@@H](Cc1cc(I)c(Oc2ccc(O)c(Cc3ccncc3)c2)c(I)c1)C(=O)O | Partial agonist |
| N[C@@H](Cc1cc(I)c(Oc2ccc(O)c(Cc3ccccn3)c2)c(I)c1)C(=O)O | Partial agonist |

System: Rattus norvegicus
Assay: Potency for induction of GPDH (mitochondrial cytochrome C 3-phosphoglycerate oxidoreductase) was measured 48 hr after single im injection relative to T3 in liver; LM=low maximal response after 2 daily doses of 50 mg/kg
Format: functional, organism-based
Set-up: dose 50 mg/kg
Conditions: filed as partial agonist

| Structure (SMILES) | Relative ED50 |
| --- | --- |
| N[C@@H](Cc1cc(I)c(Oc2ccc(O)c(Cc3ccc(O)c(Cl)c3)c2)c(I)c1)C(=O)O | Partial agonist |
| N[C@@H](Cc1cc(I)c(Oc2ccc(O)c(Cc3ccncc3)c2)c(I)c1)C(=O)O | Partial agonist |

System: Rattus norvegicus
Assay: In vivo binding affinity for 3,5,3' triiodothyronine receptor of liver nuclei 1 hour after intravenous administration
Format: organism-based
Conditions: not given

| Structure (SMILES) | Relative ID50 |
| --- | --- |
| N[C@@H](Cc1cc(Cl)c(Oc2ccc(O)c(Cc3ccc(O)nc3)c2)c(Cl)c1)C(=O)O | 13 |
| N[C@@H](Cc1cc(I)c(Oc2ccc(O)c(Cc3ccc(O)c(Cl)c3)c2)c(I)c1)C(=O)O | 0.07 |
| N[C@@H](Cc1cc(I)c(Oc2ccc(O)c(Cc3ccncc3)c2)c(I)c1)C(=O)O | 7 |
| N[C@@H](Cc1cc(I)c(Oc2ccc(O)c(Cc3ccccn3)c2)c(I)c1)C(=O)O | 2.4 |

System: Rattus norvegicus
Assay: Potency for induction of GPDH (mitochondrial cytochrome C3-phosphoglycerate oxidoreductase) was measured 48 hr after single im injection relative to T3 in heart; I=inactive after 2 daily doses of 50 mg/kg
Format: functional, organism-based
Set-up: dose 50 mg/kg
Conditions: not given

| Structure (SMILES) | Relative ED50 |
| --- | --- |
| N[C@@H](Cc1cc(I)c(Oc2ccc(O)c(Cc3ccc(O)c(Cl)c3)c2)c(I)c1)C(=O)O | inactive |
| N[C@H](Cc1cc(I)c(Oc2ccc(O)c(Cc3ccc(O)nc3)c2)c(I)c1)C(=O)O | inactive |

System: Rattus norvegicus
Assay: Percent increase in oxygen consumption after seven daily doses of test compound given perorally, with concentration of compound at 5 mg/kg
Format: functional
Conditions: route oral
Summary of the method: (§1)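 Euthyroid rats given seven daily doses, intramuscular or oral, by line; whole-body oxygen consumption measured as percent increase in metabolic rate.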

| Structure (SMILES) | Increase [%] |
| --- | --- |
| N[C@@H](Cc1cc(Cl)c(Oc2ccc(O)c(Cc3ccc(O)nc3)c2)c(Cl)c1)C(=O)O | 31 |

System: Rattus norvegicus
Assay: Potency for induction of GPDH (mitochondrial cytochrome C3-phosphoglycerate oxidoreductase) was measured 48 hours after single intramuscular injection relative to T3 in liver
Format: functional
Conditions: not given

| Structure (SMILES) | Relative ED50 |
| --- | --- |
| N[C@@H](Cc1cc(Cl)c(Oc2ccc(O)c(Cc3ccc(O)nc3)c2)c(Cl)c1)C(=O)O | 1.2 |
| N[C@H](Cc1cc(I)c(Oc2ccc(O)c(Cc3ccc(O)nc3)c2)c(I)c1)C(=O)O | 1 |

System: not listed separately
Assay: Partition coefficient at 25 degree Celsius in octanol/aqueous buffer at pH 6.02
Format: physicochemical
Conditions: not given

| Structure (SMILES) | logD |
| --- | --- |
| N[C@@H](Cc1cc(Cl)c(Oc2ccc(O)c(Cc3ccc(O)nc3)c2)c(Cl)c1)C(=O)O | 0.6 |

Species on record: Rattus norvegicus
Assay: Selectivity ratio of ID50 in liver and heart
Conditions: not given
Summary of the method: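 Liver/heart selectivity in rats, calculated as (relative ID50)liver divided by (relative ID50)heart, from in vivo nuclear binding 1 h after intravenous dosing.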

| Structure (SMILES) | Ratio |
| --- | --- |
| N[C@@H](Cc1cc(I)c(Oc2ccc(O)c(Cc3ccc(O)c(Cl)c3)c2)c(I)c1)C(=O)O | 1 |
| N[C@@H](Cc1cc(I)c(Oc2ccc(O)c(Cc3ccncc3)c2)c(I)c1)C(=O)O | 4.38 |
| N[C@@H](Cc1cc(I)c(Oc2ccc(O)c(Cc3ccccn3)c2)c(I)c1)C(=O)O | 4.44 |

System: Rattus norvegicus
Assay: In vivo binding affinity for 3,5,3'' triiodothyronine receptor of heart nuclei 1 hr after intravenous administration
Format: organism-based
Conditions: not given

| Structure (SMILES) | Relative ID50 |
| --- | --- |
| N[C@@H](Cc1cc(Cl)c(Oc2ccc(O)c(Cc3ccc(O)nc3)c2)c(Cl)c1)C(=O)O | 0.5 |
| N[C@@H](Cc1cc(I)c(Oc2ccc(O)c(Cc3ccc(O)c(Cl)c3)c2)c(I)c1)C(=O)O | 0.07 |
| N[C@@H](Cc1cc(I)c(Oc2ccc(O)c(Cc3ccncc3)c2)c(I)c1)C(=O)O | 1.6 |
| N[C@@H](Cc1cc(I)c(Oc2ccc(O)c(Cc3ccccn3)c2)c(I)c1)C(=O)O | 0.54 |

System: Rattus norvegicus
Assay: Percent increase in oxygen consumption after seven daily doses of test compound given perorally; I is inactive after 2 daily doses of 50 mg/kg
Format: functional, organism-based
Set-up: dose 50 mg/kg
Conditions: not given
Summary of the method: as §1

| Structure (SMILES) | % increase O2 consumption |
| --- | --- |
| N[C@H](Cc1cc(I)c(Oc2ccc(O)c(Cc3ccc(O)nc3)c2)c(I)c1)C(=O)O | inactive |

System: not listed separately
Assay: Aqueous solubility at 37 degree Celsius at pH 7.38
Format: physicochemical
Conditions: not given
Summary of the method: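 Solubility in aqueous medium at 37 °C, pH 7.38; given in units of ×10^5 mol/L.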

| Structure (SMILES) | solubility [µM] |
| --- | --- |
| N[C@@H](Cc1cc(Cl)c(Oc2ccc(O)c(Cc3ccc(O)nc3)c2)c(Cl)c1)C(=O)O | 100 (≈ 44.9 µg/mL) |

System: not listed separately
Assay: Binding affinity to the thyroid hormone receptor was determined in vitro in isolated nuclei of rat liver relative to 3,5,3' triiodothyronine
Format: tissue-based
Conditions: not given

| Structure (SMILES) | Relative IC50 |
| --- | --- |
| N[C@@H](Cc1cc(Cl)c(Oc2ccc(O)c(Cc3ccc(O)nc3)c2)c(Cl)c1)C(=O)O | 0.49 |
| N[C@@H](Cc1cc(I)c(Oc2ccc(O)c(Cc3ccc(O)c(Cl)c3)c2)c(I)c1)C(=O)O | 5.9 |
| N[C@@H](Cc1cc(I)c(Oc2ccc(O)c(Cc3ccncc3)c2)c(I)c1)C(=O)O | 8.5 |
| N[C@H](Cc1cc(I)c(Oc2ccc(O)c(Cc3ccc(O)nc3)c2)c(I)c1)C(=O)O | 1.1 |
| N[C@@H](Cc1cc(I)c(Oc2ccc(O)c(Cc3ccccn3)c2)c(I)c1)C(=O)O | 0.96 |

System: Rattus norvegicus
Assay: Percent increase in oxygen consumption after seven daily doses of test compound given intramuscularly, with concentration of compound at 3.3 mg/kg
Format: functional
Conditions: route intramuscular
Summary of the method: as §1

| Structure (SMILES) | Increase [%] |
| --- | --- |
| N[C@@H](Cc1cc(Cl)c(Oc2ccc(O)c(Cc3ccc(O)nc3)c2)c(Cl)c1)C(=O)O | 26 |
